We go through 1 compound from ChEMBL document CHEMBL4382268, “Glycyrrhetinic acid derivatives containing aminophosphonate ester species as multidrug resistance reversers that block the NF-κB pathway and cell proliferation” (Bioorg Med Chem Lett, 2018).

Calls of active or inactive are those of the source. The calls are words filed in the database; no cut-off is given here.

In experiment [1] the target is Inhibitor of NF-kappa-B kinase alpha/beta (Homo sapiens) (UniProt O14920+O15111). Put plainly: Inhibition of IKKalpha/beta phosphorylation in human A549 cells up to 20 uM after 24 hrs by Western blot analysis. In kind it is cell-based. The essentials: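 A549 cells exposed to 5, 10 and 20 µM for 24 h. Western blots probed for NF-κB, p-IκBα, IκBα and p-IKKα/β, with GAPDH as internal control. Three experiments, representative blot shown.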
(In general: Immunoblotting shows a protein as a band on a membrane.)

Experiment [2] has as its system A549. Put plainly: Induction of apoptosis in human A549 cells assessed as hyper condensed nuclei at 5 to 20 uM after 24 hrs by Hoechst […] staining based fluorescence microscopic method. In kind it is functional, cell-based. A digest of the protocol: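 After 24 h exposure at 5, 10 and 20 µM, A549 cells harvested and stained with Hoechst 33258. Nuclear morphology, including brightly stained hypercondensed nuclei, inspected against untreated control. Three experiments.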

In experiment [3] the test system is A549. Put plainly: Cell cycle arrest in human A549 cells assessed as accumulation at G1 phase at 20 uM after 24 hrs by propidium iodide staining based flow cytometry (reference value: 47.0%). In kind it is functional. (In general: A flow cytometer gives signals particle by particle.)
The test system of experiment [4] is A549. Put plainly: Cell cycle arrest in human A549 cells assessed as accumulation at S phase at 20 uM after 24 hrs by propidium iodide staining based flow cytometry (reference value: 38.76%). The experiment is classed as functional.
Experiment [5] concerns A549. Put plainly: Cell cycle arrest in human A549 cells assessed as accumulation at G2 phase at 10 uM after 24 hrs by propidium iodide staining based flow cytometry (reference value: 14.1%). In kind it is functional.
Experiment [6] has as its system A549. Put plainly: Induction of apoptosis in human A549 cells assessed as early apoptotic cells at 10 uM after 24 hrs by annexin V-FITC/propidium iodide staining-based flow cytometry analysis (reference value: 1.28%). The experiment is classed as functional. The essentials: (§1)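 A549 cells treated at 5, 10 and 20 µM for 24 h, then harvested and stained with Annexin V-FITC and PI. Flow cytometry quadrants: Q1 necrotic, Q2 late apoptotic/necrotic, Q3 early apoptotic, Q4 living. Performed three times.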

Experiment [7] has as its system A549. Put plainly: Induction of apoptosis in human A549 cells assessed as necrotic apoptotic cells at 20 uM after 24 hrs by annexin V-FITC/propidium iodide staining-based flow cytometry analysis (reference value: 0.520%). The experiment is classed as functional. The essentials: as §1
In experiment [8] the test system is A549. Put plainly: Induction of apoptosis in human A549 cells assessed as viable cells at 10 uM after 24 hrs by annexin V-FITC/propidium iodide staining-based flow cytometry analysis (reference value: 96.0%). The experiment is classed as functional. Conditions: A549, 24 h, read-out: Activity. A digest of the protocol: as §1
The test system of experiment [9] is A549. Put plainly: Cell cycle arrest in human A549 cells assessed as accumulation at G2 phase at 5 uM after 24 hrs by propidium iodide staining based flow cytometry (reference value: 14.1%). The experiment is classed as functional.
The nature of experiment [10]: Inhibition of TNF-alpha induced NF-kappaB activation in human A549 cells after 7 hrs by Bright-Glo luciferase reporter gene assay. In kind it is cell-based. The following applies: Homo sapiens, A549, 7 h; read-out: IC50. A digest of the protocol:
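A549 cells transiently cotransfected with an NF-κB-Luc reporter and stimulated with TNF-α. Luciferase read-out of inhibition gives IC50, the mean of at least three independent experiments each with triplicates.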

By IC50 is commonly meant the point on the concentration scale where inhibition reaches its midpoint. `CCOP(=O)(OCC)C(Nc1ccc(CC(=O)NCCCCNC(=O)[C@@]2(C)CC[C@]3(C)CC[C@]4(C)C(=CC(=O)[C@@H]5[C@@]6(C)CC[C@H](OC(C)=O)C(C)(C)[C@@H]6CC[C@]54C)[C@@H]3C2)cc1)c1ccc(F)cc1` (stereo not given in full): the inhibition result in [1] was “Active”. The outcome in experiment [2] was Active. Besides, the Activity is reported as 43.02% in experiment [3]; 54.32% in [4]; 9.9% in experiment [5]; 19.1% in [6]; 0.509% in [7]; 0% in experiment [9]. In addition, the viability at 10 µM in experiment [8] turned out to be 57.9%. Moreover, the IC50 in experiment [10] came to 970 nM.
